ChEMBL document CHEMBL1145773, “Design, synthesis, SAR, and molecular modeling studies of acylthiocarbamates: a novel series of potent non-nucleoside HIV-1 reverse transcriptase inhibitors structurally related to phenethylthiazolylthiourea derivatives” (J Med Chem, 2003)

How the values were obtained:
[1] = tested on: Human immunodeficiency virus 1; experiment: Anti HIV-1 activity of selected N-acylthiocarbamates against Y181C resistant mutant; assay type: functional, organism-based
Summary of the method: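 Acutely infected MT-4 cells (1 × 10⁴ cells/well) incubated at 37 °C with serial compound dilutions (DMSO stock, diluted in medium) and Y181C mutant virus (NIH N119; titer 1.3 × 10⁶ CCID₅₀/mL) dosed to cause full cytopathogenicity by day 4. Viability read by MTT; EC₅₀ = concentration giving 50% protection from virus-induced cytopathogenicity.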

[2] = target: Human immunodeficiency virus type 1 reverse transcriptase (Human immunodeficiency virus 1, UniProt Q72547); experiment: Activity of selected HIV-1 N-acylthiocarbamates in enzyme assay against Virion-Associated reverse transcriptase
Summary of the method: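 Virion-associated RT from stock virus disrupted with 0.5% NP-40. Incubation 60 min at 37 °C, then acid-insoluble radioactivity counted on glass fiber filters.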

[3] = tested on: MT4; experiment: Selectivity index which is the ratio of CC50 and EC50 was determined; assay type: functional, Homo sapiens
Summary of the method: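 MT-4 cells (1 × 10^4/well) were seeded with or without serial compound dilutions, then infected with HIV-1 IIIB at enough CCID50 for complete cytopathogenicity by day 4. Cultures were incubated at 37 °C and viability was read by MTT. […] Cytotoxicity was run in parallel on mock-infected cells, and SI = CC50/EC50. Data are means of three separate experiments.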

[4] = tested on: Human immunodeficiency virus 1; experiment: Concentration required to reduce the amount of p24 by 90% in HIV-1 infected C8166 cultures; assay type: functional, organism-based; conditions: Human immunodeficiency virus 1, C8166
Summary of the method: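 C8166 cells (1 × 10^4/well) were infected with wt HIV-1 in the presence of graded compound concentrations, with DMSO stocks diluted in culture medium. After incubation at 37 °C, p24 antigen was measured by immunoenzymatic kit. EC90 is the concentration lowering p24 by 90%.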

[5] = tested on: MT-4 (Homo sapiens); experiment: Concentration required to reduce the viability of mock-infected MT-4 cells by 50% was determined by MTT method; conditions: MT4

SMILES | EC50 [1] [µM] | IC50 [2] [nM] | SI [3] | EC90 [4] [nM] | CC50 [5] [µM]
S=C(NCCc1ccccn1)Nc1ccc(Br)cn1 [TROVIRDINE] | 1.2 | 4200 | 3000 | 15 | 60
O=C(c1ccccc1)N(C(=S)OCCOc1ccccc1)c1ccc(F)cc1 |  |  | 17.6 |  | 70.7
CCc1ccccc1N(C(=O)c1cccs1)C(=S)OCCN1C(=O)c2ccccc2C1=O |  |  | >9 |  | > 100
COc1ccccc1N(C(=O)c1cccs1)C(=S)OCCN1C(=O)c2ccccc2C1=O |  |  | >9 |  | > 100
CC(COc1ccccc1)OC(=S)N(C(=O)c1cccs1)c1ccc(Cl)cc1 (stereo unspecified) |  |  | >9 |  | > 100
O=C1c2ccccc2C(=O)N1CCOC(=S)N(C(=O)c1cccs1)c1cccc(Br)c1 |  |  | 44 |  | 53
O=C1c2ccccc2C(=O)N1CCOC(=S)N(C(=O)c1ccco1)c1ccc(Cl)cc1 | 1.7 | 2300 | 5857 | 5 | 41
O=C(c1ccco1)N(C(=S)OCCOc1ccccc1)c1ccccc1 |  |  | 9.7 |  | 82
O=C1c2ccccc2C(=O)N1CCOC(=S)N(C(=O)c1cccs1)c1ccc(F)cc1 |  |  | >1000 |  | > 100
O=C(c1ccccc1)N(C(=S)OCCOc1ccccc1)c1ccccc1 |  |  | 15.2 |  | 122
O=C(c1ccccc1)N(C(=S)OCCOc1ccccc1)C1CCCCC1 |  |  |  |  | > 200
O=C(c1ccccc1)N(C(=S)OCCSc1ccccc1)c1ccccc1 |  |  |  |  | 44
O=C(/C=C/c1ccccc1)N(C(=S)OCCOc1ccccc1)c1ccccc1 |  |  | 8.65 |  | 66.6
O=C1c2ccccc2C(=O)N1CCOC(=S)N(C(=O)c1ccccc1)c1ccccc1 | > 100 |  | >500 | 800 | > 200
CCN(CC)c1ccc(N(C(=O)c2cccs2)C(=S)OCCN2C(=O)c3ccccc3C2=O)cc1 |  |  | 9 |  | > 100
CC(COc1ccccc1)OC(=S)N(C(=O)COc1ccccc1)c1ccccc1 (stereo unspecified) |  |  | 87.4 |  | 122
O=C(c1ccc(Cl)cc1)N(C(=S)OCCOc1ccccc1)c1ccccc1 |  |  | 12.9 |  | 133
COc1cccc(N(C(=O)c2cccs2)C(=S)OCCN2C(=O)c3ccccc3C2=O)c1 |  |  | >28 |  | > 100
O=C(c1cc(Cl)cc(Cl)c1)N(C(=S)OCCOc1ccccc1)c1ccccc1 |  |  | 4.8 |  | 43
CC(COc1ccccc1)OC(=S)N(C(=O)c1ccccc1)c1ccccc1 (stereo unspecified) |  |  | >153.8 |  | > 200

SMILES | EC50 [1] [µM] | IC50 [2] [nM] | SI [3] | EC90 [4] [nM] | CC50 [5] [µM]
O=C(/C=C/c1ccccc1)N(C(=S)OCCc1ccccc1)c1ccccc1 |  |  | 9 |  | 40.4
O=C1c2ccccc2C(=O)N1CCOC(=S)N(C(=O)c1ccc(Cl)cc1)c1ccc(Cl)cc1 | 11.6 |  | >4000 | 20 | > 100
Cc1ccc(C(=O)N(C(=S)OCCOc2ccccc2)c2ccccc2)cc1 |  |  | >20.2 |  | > 200
CC(=O)Oc1ccccc1C(=O)N(C(=S)OCCOc1ccccc1)c1ccccc1 |  |  | >21 |  | > 200
O=C1c2ccccc2C(=O)N1CCOC(=S)N(C(=O)c1cccs1)c1ccc(I)cc1 |  |  | 1800 |  | 18
O=C1c2ccccc2C(=O)N1CCOC(=S)N(C(=O)c1ccccc1)c1ccc(Cl)cc1 | > 100 |  | >2000 | 130 | > 200
O=C1c2ccccc2C(=O)N1CCOC(=S)N(C(=O)c1cccs1)c1ccc(Cl)cc1 | 1 | 2500 | >25000 | 8 | > 200
CC(COc1ccccc1)OC(=S)N(C(=O)c1cccs1)c1cccc(Cl)c1 (stereo unspecified) |  |  | >9 |  | > 100
CC(COc1ccccc1)OC(=S)N(C(=O)c1ccco1)c1ccccc1 (stereo unspecified) |  |  | 39.6 |  | 51.5
Cc1ccccc1N(C(=O)c1cccs1)C(=S)OCCN1C(=O)c2ccccc2C1=O |  |  | >9 |  | > 100
O=C1c2ccccc2C(=O)N1CCOC(=S)N(C(=O)c1cccs1)c1cccc([N+](=O)[O-])c1 |  |  | 263 |  | 100
CC(COc1ccccc1)OC(=S)N(C(=O)c1cccs1)c1ccccc1 (stereo unspecified) |  |  | >100 |  | > 200
Cc1ccc(N(C(=O)c2cccs2)C(=S)OCCN2C(=O)c3ccccc3C2=O)cc1 |  |  | >250 |  | > 100
O=C1c2ccccc2C(=O)N1CCOC(=S)N(C(=O)c1cccs1)c1ccccc1Cl |  |  | 9 |  | > 100
O=C1c2ccccc2C(=O)N1CCOC(=S)N(C(=O)c1ccco1)c1ccc([N+](=O)[O-])cc1 | 14 |  | 2250 | 5 | 18
CC(COc1ccccc1)OC(=S)N(C(=O)c1cccc2ccccc12)c1ccccc1 (stereo unspecified) |  |  | >33.3 |  | 
O=C(c1ccccc1)N(C(=S)OCCc1ccccc1)c1ccccc1 |  |  | 22 |  | 91
O=C1c2ccccc2C(=O)N1CCOC(=S)N(C(=O)c1ccccc1)c1ccc(Br)cc1 |  |  | >5714 |  | > 200
O=C1c2ccccc2C(=O)N1CCOC(=S)N(C(=O)c1cccs1)c1cccc(F)c1 |  |  | >9 |  | > 100
O=C(c1ccco1)N(C(=S)OCc1ccccc1)c1ccccc1 |  |  | 1.9 |  | 

SMILES | EC50 [1] [µM] | IC50 [2] [nM] | SI [3] | EC90 [4] [nM] | CC50 [5] [µM]
CCCOC(=O)N(C(=S)OC(C)COc1ccccc1)c1ccccc1 (stereo unspecified) |  |  | >1.5 |  | > 200
CC(COc1ccccc1)OC(=S)N(C(=O)c1cccc([N+](=O)[O-])c1)c1ccccc1 (stereo unspecified) |  |  | >55.5 |  | > 200
CC(=O)c1cccc(N(C(=O)c2cccs2)C(=S)OCCN2C(=O)c3ccccc3C2=O)c1 |  |  | >17 |  | > 100
CCCCOC(=O)N(C(=S)OC(C)COc1ccccc1)c1ccccc1 (stereo unspecified) |  |  | >4 |  | > 200
O=C(c1ccc(Cl)c([N+](=O)[O-])c1)N(C(=S)OCCOc1ccccc1)c1ccccc1 |  |  | 10.5 |  | 80
Cc1cccc(N(C(=O)c2cccs2)C(=S)OCCN2C(=O)c3ccccc3C2=O)c1 |  |  | >10 |  | > 100
O=C(c1ccccc1)N(C(=S)OCc1ccco1)c1ccccc1 |  |  |  |  | 38.3
O=C(COc1ccccc1)N(C(=S)OCCOc1ccccc1)c1ccccc1 |  |  | 17.1 |  | 103
CCOc1ccc(N(C(=O)c2ccc(Cl)nc2)C(=S)OCCN2C(=O)c3ccccc3C2=O)cc1 |  |  | >200 |  | 
CC(COc1ccccc1)OC(=S)N(C(=O)c1cccs1)c1ccc([N+](=O)[O-])cc1 (stereo unspecified) |  |  | 10.5 |  | 63
O=C(c1ccco1)N(C(=S)OCCc1ccccc1)c1ccccc1 |  |  | 24 |  | 102
O=C1c2ccccc2C(=O)N1CCOC(=S)N(C(=O)c1cccs1)c1cccc(C(F)(F)F)c1 |  |  | >9 |  | > 100
O=C(c1cccs1)N(C(=S)OCCOc1ccccc1)c1ccccc1 |  |  | 14.5 |  | 125
CC(COc1ccccc1)OC(=S)N(C(=O)Oc1ccccc1)c1ccccc1 (stereo unspecified) |  |  |  |  | > 200
CCc1ccc(N(C(=O)c2ccco2)C(=S)OCCN2C(=O)c3ccccc3C2=O)cc1 |  |  | >3333 |  | > 100
O=C(c1ccc(Cl)cc1)N(C(=S)OCCc1ccccc1)c1ccccc1 |  |  | 10.7 |  | 43
COc1cc(C(=O)N(C(=S)OCCOc2ccccc2)c2ccccc2)cc(OC)c1OC |  |  | >20.8 |  | > 200
O=C(c1ccc(Cl)cc1Cl)N(C(=S)OCCOc1ccccc1)c1ccccc1 |  |  | 3.7 |  | 43
O=C1c2ccccc2C(=O)N1CCOC(=S)N(C(=O)c1cccs1)c1ccc([N+](=O)[O-])cc1 | 58 |  | 16800 |  | 168
O=C1c2ccccc2C(=O)N1CCOC(=S)N(C(=O)c1cccs1)c1cccc(Cl)c1 |  |  | >17 |  | > 100
